Assay results reported in ChEMBL document CHEMBL1131291, “Rational design, synthesis, and X-ray structure of selective noncovalent thrombin inhibitors” (J Med Chem, 1998).

Key:
Coagulation factor X [1] = target: T1, Coagulation factor X (Homo sapiens, UniProt P00742); assay: In vitro inhibition was measured against Human Coagulation factor X; […]
Procedure, shortened: (§1)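 Factor Xa was used at 30 pM final, with Pefachrome Xa substrate, in phosphate buffer pH 7.4 with 100 mM NaCl and 0.1% BSA, at 25 °C. The enzyme-initiated reaction was followed as the 405 nm increase for 30 min. Inhibitor was diluted from a cremophor/ethanol solution. Ki came from weighted Dixon-plot regression; triplicate determinations.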

Prothrombin = Prothrombin (Homo sapiens, UniProt P00734); assay: In vitro inhibition was measured against Human Thrombin.
Serine protease 1 [2] = target: T2, Serine protease 1 (Bos taurus, UniProt P00760); assay: In vitro inhibition was measured against […] bovine pancreatic trypsin.
T2 sequence (P00760 whole entry): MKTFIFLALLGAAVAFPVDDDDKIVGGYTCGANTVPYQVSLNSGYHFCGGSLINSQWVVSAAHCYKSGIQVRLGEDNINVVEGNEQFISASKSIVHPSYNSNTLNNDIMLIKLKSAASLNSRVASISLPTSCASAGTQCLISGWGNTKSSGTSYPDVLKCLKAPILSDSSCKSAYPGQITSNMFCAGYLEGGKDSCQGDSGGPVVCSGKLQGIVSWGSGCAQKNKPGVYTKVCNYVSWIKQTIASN
Procedure, shortened: (§2)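 Trypsin at 260 pM final was run with Pefachrome TRY substrate in 100 mM sodium phosphate pH 7.4, 100 mM NaCl and 0.1% BSA, at 25 °C. Inhibitor was pre-mixed with substrate and the reaction started with enzyme. Absorbance at 405 nm (p-nitroaniline) was read over 30 min. Ki was fitted to the Dixon equation by weighted linear regression; triplicate, mean ± SD.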

Coagulation factor X [3] = target: T1, Coagulation factor X; assay: In vitro inhibition was measured against Human Coagulation factor X; procedure, shortened: as §1
Serine protease 1 [4] = target: T2, Serine protease 1; assay: In vitro inhibition was measured against Bovine pancreatic trypsin.; procedure, shortened: as §2

T1 sequence (P00742 41-179 limits assumed): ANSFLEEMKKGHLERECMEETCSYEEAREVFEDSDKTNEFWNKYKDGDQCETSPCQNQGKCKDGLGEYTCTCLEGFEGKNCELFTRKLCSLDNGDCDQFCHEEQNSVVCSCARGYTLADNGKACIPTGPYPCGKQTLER
T1 sequence (P00742 235-488 limits assumed): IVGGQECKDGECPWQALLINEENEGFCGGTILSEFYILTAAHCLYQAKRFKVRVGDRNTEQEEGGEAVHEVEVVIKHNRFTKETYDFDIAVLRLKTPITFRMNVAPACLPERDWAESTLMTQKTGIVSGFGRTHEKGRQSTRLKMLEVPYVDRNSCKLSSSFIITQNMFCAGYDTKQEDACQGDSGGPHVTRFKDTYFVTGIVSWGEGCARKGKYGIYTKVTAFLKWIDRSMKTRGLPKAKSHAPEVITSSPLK

Ki (Coagulation factor X [1])	Ki (Prothrombin) [µM]	Ki (Serine protease 1 [2]) [µM]	Ki (Coagulation factor X [3]) [µM]	Ki (Serine protease 1 [4]) [µM]	SMILES
Not Active	19.5	3.58	–	–	NC(N)=NCCCCNC(=O)[C@@H]1CS[C@H]2CC[C@H](N)C(=O)N21.O=C(O)C(F)(F)F
–	–	5.1	26	–	N=C(N)NCCCNC(=O)[C@@H]1CS[C@H]2CC[C@@H](NS(=O)(=O)Cc3ccccc3)C(=O)N21
–	–	–	17.8	19.6	N=C(N)NCCCNC(=O)[C@@H]1CS[C@H]2CC[C@H](NS(=O)(=O)c3cccc4ccccc34)C(=O)N21
–	0.751	3.4	6.78	–	N=C(N)NCCCNC(=O)[C@@H]1CS[C@H]2CC[C@@H](NS(=O)(=O)c3cccc4ccccc34)C(=O)N21
Not Active	62.4	5.36	–	–	NC(N)=NCCCCNC(=O)[C@@H]1CS[C@H]2CC[C@@H](N)C(=O)N21.O=C(O)C(F)(F)F
–	5.1	13.3	> 33.7	–	NC(N)=NCCCNC(=O)[C@@H]1CS[C@H]2CC[C@H](N)C(=O)N21
Not Active	10.3	25.1	–	–	NC(N)=NCCCNC(=O)[C@@H]1CS[C@H]2CC[C@@H](N)C(=O)N21.O=C(O)C(F)(F)F
–	0.111	7.9	> 33.7	–	N=C(N)NCCCNC(=O)[C@@H]1CS[C@H]2CC[C@H](NS(=O)(=O)Cc3ccccc3)C(=O)N21
